Among the data in PubChem BioAssay are outcome and inhibition values, retold here.

Broadly, the inhibition is the share of the control response that was lost under treatment.

Active and inactive are the calls of the source.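 The calls were made as follows, unless noted: active = signal rise over 3 SD above mean of control wells given weak agonist, in both repeats and first screen; inactive = the rest.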

Tested on in one test: not listed separately
In words: calcium flux inhibitors in TRPC4/5HT1a cells, confirmation, counter-screen for TRPC4 inhibitor project, cell-based, second counter screen, HEK293 TRPC4/5HT1a, Fluo-4 (AID 434978;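 active = primary screen active whose calcium signal fell more than 3 SD beyond the full-serotonin control mean in both duplicate plates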;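 as to outcome: serotonin given first at submaximal then at maximal dose after compound preincubation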). Particulars: Fluo-4 calcium flux, at 10 µM, serotonin added to trigger calcium flux; hits give high values. Put shortly: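 Times: 110 s each for compound, submaximal and ECmax serotonin; Assay system: TRPC4/5HT1a HEK293 cells; Also added: serotonin, a submaximal addition followed by a maximal (ECmax) addition; Replicates: each compound tested on duplicate plates; Measured by: Fluo-4 calcium fluorescence.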
Consider `Cc1cc(/C=C2/C(=N)N3C(=NC2=O)SN=C3S(C)(=O)=O)c(C)n1-c1ccccc1F`, for which the result was inactive.

Take `Cc1ccc(O)c(CNc2nc3ccccc3[nH]2)c1`: the inhibition is 24.5% (active).

As for `CC(Oc1ccc(Cl)cc1Cl)c1nc(-c2ccccn2)no1` (stereo not drawn), the inhibition is 22.7% (active).

With `Fc1ccccc1COc1ccccc1CNCc1ccncc1`, the result was inactive.

Consider `CC12CC3(C)CC(C)(C1)CC(NC(=O)N1CCCC1)(C2)C3`, for which the result was inactive.

For the compound `Clc1cccc(COn2c(-c3ccc(Cl)cc3Cl)nc3ncccc32)c1`, the inhibition was 41.3% (active).

In the case of `CC1CCN(CCCOc2ccc(OCc3ccccc3)cc2)CC1`, the inhibition is 22.7% (active).

As to `CCN(CC)C(=O)C1CCCN(Cc2cccc(Oc3ccccc3)c2)C1` (stereo not drawn), the inhibition is 25.7% (active).

As to `O=C(O)c1ccc(NC(=S)NC(=O)c2ccc(-c3ccccc3)cc2)cc1`, the inhibition is 43.1% (active).

Regarding `Cc1ccc(C)c2[nH]c(=O)c(CN(Cc3nnnn3C3CCCCC3)CC3CCCO3)cc12` (stereo not drawn), the inhibition was 33% (active).

`CC(C)CN(CC(C)C)c1nc(N)c(C#N)c(CC#N)c1C#N`: the inhibition is 39.2% (active).

`CC(C)Oc1cccc(C(=O)C2CCCN(Cc3cnn(C(C)C)c3)C2)c1` (stereo not drawn): the outcome was inactive.

Consider `Cc1ccc(O)c(Sc2cc(C)ccc2O)c1`, for which the inhibition was 13.7% (active).

As for `Cc1cccc(Cn2c(C(C)(C)C)cc3cccnc32)c1`, the inhibition is 19.4% (active).

For the compound `Cc1cc(N2CCC(C)CC2)nc2cccc(O)c12`, the result was inactive.

With `CSCCNCc1cn(-c2ccc(F)cc2F)nc1-c1ccccc1C`, the outcome was inactive.

For `CC(/C=C1\SC(=S)N(C(C(=O)O)C(C)C)C1=O)=C\c1ccccc1` (stereo not drawn), the inhibition was 16% (active).

With `CCN(CC)CCn1c2ccccc2c2cnc(N)c(C#N)c21`, the inhibition was 32.9% (active).

Consider `CCOC(=O)C1CCN(CC(O)COc2ccc(C(C)(C)C)cc2)CC1` (stereo not drawn), for which the inhibition was 41.5% (active).

`CCOC(=O)c1oc2ccccc2c1CN1CCCCC1`: the inhibition is 34.9% (active).

On to `CC(C)Cc1cc(CN2CCCC(CO)(Cc3cccc(Cl)c3)C2)[nH]n1` (stereo not drawn), for which the inhibition is 42.2% (active).

As for `CCCCOc1ccc(CSCCN=C(N)N)cc1`, the inhibition was 40.1% (active).

As for `N#Cc1c(NC(=O)C2CC(Cl)=CCC2C(=O)O)sc2c1CCCCC2` (stereo not drawn), the inhibition was 18.6% (active).

With `Cc1ccccc1C(=O)NC1CC2CCC(C1)N2Cc1ccccc1` (stereo not drawn), the inhibition was 43.3% (active).

Take `COc1ccc(/C=C2\SC(=S)N(C(Cc3ccccc3)C(=O)O)C2=O)cc1` (stereo not drawn): the inhibition was 32.2% (active).

With `Cc1cc(NCc2ccccc2)nc(N2CCOCC2)n1`, the inhibition was 26.5% (active).

In the case of `CCCc1nc(SC2CCCC2)c2c(=O)n(C)c(=O)n(C)c2n1`, the inhibition is 39.1% (active).

`Fc1ccccc1Sc1ccccc1CNC1=NCCN1`: the inhibition is 16.1% (active).

On to `CCc1nc2ccccc2n1Cc1ccccc1OC`, for which the inhibition is 43.4% (active).

As to `CSc1nc(N2CCOCC2)c2c3c(sc2n1)CCCC3`, the inhibition was 37.5% (active).

`COc1cccc(CNC(=O)CCC2CCCN(Cc3cc(Cl)ccc3O)C2)c1` (stereo not drawn): the inhibition is 29% (active).

`CCOC(=O)C1(Cc2ccccc2C)CCCN(Cc2ccc(NC(C)=O)cc2)C1` (stereo not drawn): the outcome was inactive.

For `CCn1c(NCc2c[nH]c3ccccc23)nc2ccccc21`, the inhibition is 32.7% (active).

For the compound `O=C(c1ccc2c(c1)OCO2)C1CCCN(Cc2ccccc2OC(F)F)C1` (stereo not drawn), the inhibition is 41.6% (active).

As for `CC(C)(C)c1cc2cccnc2n1Cc1ccccc1`, the inhibition is 15.4% (active).

Consider `Cc1cccc(C)c1-n1cccc1/C=C1\SC(=S)N(c2cccc(C(=O)O)c2)C1=O`, for which the inhibition is 23.2% (active).

With `COc1ccc2nc(NCc3ccccc3)[nH]c2c1`, the inhibition was 23.6% (active).

For `Cc1ccc(C(=O)NC(=S)Nc2c(C)ccc3nsnc23)cc1`, the inhibition is 18.1% (active).

`Cc1ccccc1N1CC(O)(c2cccs2)[N+]2=C1CCCC2` (stereo not drawn): the result was inactive.

In another test the test system is TRPC4 (mouse), co-expressed with 5HT1a in HEK293. Nature of the test: calcium flux potentiators in TRPC4/5HT1a cells, confirmation, counter-screen for TRPC4 potentiator project, cell-based, second counter screen, HEK293 TRPC4/5HT1a, Fluo-4 (AID 434979). Conditions: Fluo-4 calcium flux, at 10 µM, serotonin added at its EC20 dose; hits give high values. (Calcium assays in cells follow changes in intracellular calcium, usually with a dye or a luminescent sensor.)
Regarding `Cc1cc(/C=C2/C(=N)N3C(=NC2=O)SN=C3S(C)(=O)=O)c(C)n1-c1ccccc1F`, the outcome was inactive.

On to `Cc1ccc(O)c(CNc2nc3ccccc3[nH]2)c1`, for which the result was inactive.

As for `CC(Oc1ccc(Cl)cc1Cl)c1nc(-c2ccccn2)no1` (stereo not drawn), the outcome was inactive.

Consider `Fc1ccccc1COc1ccccc1CNCc1ccncc1`, for which the outcome was inactive.

For `CC12CC3(C)CC(C)(C1)CC(NC(=O)N1CCCC1)(C2)C3`, the result was inactive.

As for `Clc1cccc(COn2c(-c3ccc(Cl)cc3Cl)nc3ncccc32)c1`, the result was inactive.

Take `CC1CCN(CCCOc2ccc(OCc3ccccc3)cc2)CC1`: the outcome was inactive.

On to `CCN(CC)C(=O)C1CCCN(Cc2cccc(Oc3ccccc3)c2)C1` (stereo not drawn), for which the result was inactive.

With `O=C(O)c1ccc(NC(=S)NC(=O)c2ccc(-c3ccccc3)cc2)cc1`, the result was inactive.

In the case of `Cc1ccc(C)c2[nH]c(=O)c(CN(Cc3nnnn3C3CCCCC3)CC3CCCO3)cc12` (stereo not drawn), the result was inactive.

As to `CC(C)CN(CC(C)C)c1nc(N)c(C#N)c(CC#N)c1C#N`, the outcome was inactive.

For the compound `CC(C)Oc1cccc(C(=O)C2CCCN(Cc3cnn(C(C)C)c3)C2)c1` (stereo not drawn), the result was inactive.

Turning to `Cc1ccc(O)c(Sc2cc(C)ccc2O)c1`, the result was inactive.

Turning to `Cc1cccc(Cn2c(C(C)(C)C)cc3cccnc32)c1`, the result was inactive.

`Cc1cc(N2CCC(C)CC2)nc2cccc(O)c12`: the result was inactive.

On to `CSCCNCc1cn(-c2ccc(F)cc2F)nc1-c1ccccc1C`, for which the outcome was inactive.

In the case of `CC(/C=C1\SC(=S)N(C(C(=O)O)C(C)C)C1=O)=C\c1ccccc1` (stereo not drawn), the outcome was inactive.

Take `CCN(CC)CCn1c2ccccc2c2cnc(N)c(C#N)c21`: the result was inactive.

As for `CCOC(=O)C1CCN(CC(O)COc2ccc(C(C)(C)C)cc2)CC1` (stereo not drawn), the outcome was inactive.

Turning to `CCOC(=O)c1oc2ccccc2c1CN1CCCCC1`, the result was inactive.

For `CC(C)Cc1cc(CN2CCCC(CO)(Cc3cccc(Cl)c3)C2)[nH]n1` (stereo not drawn), the outcome was inactive.

As for `CCCCOc1ccc(CSCCN=C(N)N)cc1`, the outcome was inactive.

For the compound `N#Cc1c(NC(=O)C2CC(Cl)=CCC2C(=O)O)sc2c1CCCCC2` (stereo not drawn), the outcome was inactive.

Turning to `Cc1ccccc1C(=O)NC1CC2CCC(C1)N2Cc1ccccc1` (stereo not drawn), the result was inactive.

Turning to `COc1ccc(/C=C2\SC(=S)N(C(Cc3ccccc3)C(=O)O)C2=O)cc1` (stereo not drawn), the outcome was inactive.

For the compound `Cc1cc(NCc2ccccc2)nc(N2CCOCC2)n1`, the result was inactive.

On to `CCCc1nc(SC2CCCC2)c2c(=O)n(C)c(=O)n(C)c2n1`, for which the result was inactive.

For the compound `Fc1ccccc1Sc1ccccc1CNC1=NCCN1`, the result was inactive.

As to `CCc1nc2ccccc2n1Cc1ccccc1OC`, the result was inactive.

As to `CSc1nc(N2CCOCC2)c2c3c(sc2n1)CCCC3`, the outcome was inactive.

For `COc1cccc(CNC(=O)CCC2CCCN(Cc3cc(Cl)ccc3O)C2)c1` (stereo not drawn), the outcome was inactive.

Consider `CCOC(=O)C1(Cc2ccccc2C)CCCN(Cc2ccc(NC(C)=O)cc2)C1` (stereo not drawn), for which the outcome was inactive.

Consider `CCn1c(NCc2c[nH]c3ccccc23)nc2ccccc21`, for which the outcome was inactive.

Consider `O=C(c1ccc2c(c1)OCO2)C1CCCN(Cc2ccccc2OC(F)F)C1` (stereo not drawn), for which the outcome was inactive.

Regarding `CC(C)(C)c1cc2cccnc2n1Cc1ccccc1`, the outcome was inactive.

`Cc1cccc(C)c1-n1cccc1/C=C1\SC(=S)N(c2cccc(C(=O)O)c2)C1=O`: the result was inactive.

Take `COc1ccc2nc(NCc3ccccc3)[nH]c2c1`: the result was inactive.

As for `Cc1ccc(C(=O)NC(=S)Nc2c(C)ccc3nsnc23)cc1`, the result was inactive.

Consider `Cc1ccccc1N1CC(O)(c2cccs2)[N+]2=C1CCCC2` (stereo not drawn), for which the result was inactive.
